From paper PMC3160560 (Investigational New Drugs, 2010)
Where two headings read alike, the source gives them in different places.

Assays:
[1] = toxicity in first treatment cycle; type: in vivo, human; conditions: for Neutropenia grade 3–4: No (No. patients) / Neutropenia grade 3–4: Yes (No. patients): cycle 1, RP2D
In short: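 Adverse events in cycle 1 were graded by NCI-CTC v3.0. Phase II patients received 330 mg/m2 on days 1, 8 and 15 (6-h) or 500 mg/m2 on days 1 and 15 (24-h) every 28 days. Genotypes were compared by two-sided chi-square.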

aurora-A (AURKA) = conditions: read-out: IC50 aurora-A; cited from earlier work
aurora-B (AURKB) = conditions: read-out: IC50 aurora-B; cited from earlier work
[2] = test system: histone H3 phosphorylation; test: histone H3 phosphorylation in skin biopsies by immunohistochemistry; type: in vivo, human
In short: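 Skin biopsies were taken at baseline and 10 min before the end of the first infusion of cycle 1. Phospho-histone H3 was stained by immunohistochemistry, giving the % change in positive cells. AURKB genotypes were compared by t-test/ANOVA.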

[3] = molecular target: vascular endothelial growth factor receptor 3 (FLT4, VEGFR3); conditions: read-out: IC50 FLT4 (VEGFR3); panel of 32 kinases; cited from earlier work
[4] = molecular target: fms-related tyrosine kinase 3 (FLT3); conditions: read-out: IC50 FLT3; panel of 32 kinases; cited from earlier work
aurora-C (AURKC) = conditions: read-out: IC50 aurora-C; cited from earlier work
[5] = test system: ATP-binding cassette G2 (ABCG2/BCRP); conditions: in vitro; ref unpublished data (b4), 26; cited from earlier work
[6] = pharmacokinetics in phase I cancer patients; type: in vivo, human
In short: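 In the phase I trial, the test compound was given IV on days 1, 8 and 15 every 28 days. Doses were 45–400 mg/m2 by 6-h infusion or 250–330 mg/m2 by 3-h infusion. Blood was sampled on days 1–4, 8, 15–18 and 22 of cycle 1. Clearance (L/hour/m2) came from non-compartmental analysis. Genotypes came from TaqMan assays on blood DNA and were compared by t-test/ANOVA.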

[7] = cited from earlier work
ret proto-oncogene (RET) = conditions: read-out: IC50 RET; panel of 32 kinases; cited from earlier work
[8] = test system: ATP-binding cassette B1 (ABCB1/MDR1); conditions: in vitro; ref unpublished data (b4), 26; cited from earlier work
[9] = AURKA 91A > T AT, total 6 patients
[10] = AURKA 169G > A GA, total 11 patients
[11] = AURKA 169G > A GG, total 18 patients
[12] = AURKB 893G > A GA, total 8 patients
[13] = FLT3 738C > T CC, total 5 patients
[14] = FLT3 738C > T TT, total 10 patients
[15] = FLT4 1480A > G AG, total 7 patients
[16] = KDR 54G > A AA, total 5 patients
[17] = KDR 54G > A GA, total 16 patients
[18] = KDR 54G > A GG, total 9 patients
[19] = KDR 1192G > A GA, total 3 patients
[20] = KDR −92G > A AG, total 7 patients
[21] = KDR −92G > A GG, total 20 patients
[22] = KDR −604T > C TT, total 6 patients
[23] = RET 135G > A AA, total 3 patients (3 missing)
[24] = RET 135G > A GA, total 8 patients (3 missing)
[25] = RET 37412G > A GA, total 5 patients

Compound: CO[C@@H](C(=O)N1Cc2n[nH]c(NC(=O)c3ccc(N4CCN(C)CC4)cc3)c2C1)c1ccccc1 [Danusertib]
- Any toxicity grade 1–4 during cycle 1 ([1]; All patients N = 63): 51 (81) n (%)
- Any toxicity grade 3 or 4 during cycle 1 ([1]; All patients N = 63): 22 (35) n (%)
- Febrile neutropenia during cycle 1 ([1]; All patients N = 63): 1 (2) n (%)
- Neutropenia grade 1–4 during cycle 1 ([1]; All patients N = 63): 34 (54) n (%)
- Neutropenia grade 3 or 4 during cycle 1 ([1]; All patients N = 63): 18 (29) n (%)
- Any toxicity grade 1–4 during cycle 1 ([1]; Phase I patients N = 48): 37 (77) n (%)
- Any toxicity grade 3 or 4 during cycle 1 ([1]; Phase I patients N = 48): 15 (31) n (%)
- Febrile neutropenia during cycle 1 ([1]; Phase I patients N = 48): 1 (2) n (%)
- Neutropenia grade 1–4 during cycle 1 ([1]; Phase I patients N = 48): 25 (52) n (%)
- Neutropenia grade 3 or 4 during cycle 1 ([1]; Phase I patients N = 48): 12 (25) n (%)
- Any toxicity grade 1–4 during cycle 1 ([1]; RP2D patients N = 30): 28 (93) n (%)
- Any toxicity grade 3 or 4 during cycle 1 ([1]; RP2D patients N = 30): 15 (50) n (%)
- Febrile neutropenia during cycle 1 ([1]; RP2D patients N = 30): 1 (3) n (%)
- Neutropenia grade 1–4 during cycle 1 ([1]; RP2D patients N = 30): 19 (63) n (%)
- Neutropenia grade 3–4: No (No. patients) [1, 9]: 2
- Neutropenia grade 3–4: Yes (No. patients) [1, 9]: 4
- Neutropenia grade 3–4: No (No. patients) ([1]; AURKA 91A > T TT, total 4 patients): 4
- Neutropenia grade 3–4: No (No. patients) ([1]; AURKA 169G > A AA, total 1 patient): 1
- Neutropenia grade 3–4: No (No. patients) [1, 10]: 6
- Neutropenia grade 3–4: Yes (No. patients) [1, 10]: 5
- Neutropenia grade 3–4: No (No. patients) [1, 11]: 10
- Neutropenia grade 3–4: Yes (No. patients) [1, 11]: 8
- Neutropenia grade 3–4: No (No. patients) [1, 12]: 6
- Neutropenia grade 3–4: Yes (No. patients) [1, 12]: 2
- Neutropenia grade 3–4: No (No. patients) [1, 13]: 4
- Neutropenia grade 3–4: Yes (No. patients) [1, 13]: 1
- Neutropenia grade 3–4: Yes (No. patients) ([1]; FLT3 738C > T CT, total 15 patients): 8
- Neutropenia grade 3–4: No (No. patients) [1, 14]: 6
- Neutropenia grade 3–4: Yes (No. patients) [1, 14]: 4
- Neutropenia grade 3–4: No (No. patients) [1, 15]: 5
- Neutropenia grade 3–4: Yes (No. patients) [1, 15]: 2
- Neutropenia grade 3–4: No (No. patients) [1, 16]: 2
- Neutropenia grade 3–4: Yes (No. patients) [1, 16]: 3
- Neutropenia grade 3–4: No (No. patients) [1, 17]: 10
- Neutropenia grade 3–4: Yes (No. patients) [1, 17]: 6
- Neutropenia grade 3–4: No (No. patients) [1, 18]: 5
- Neutropenia grade 3–4: Yes (No. patients) [1, 18]: 4
- Neutropenia grade 3–4: No (No. patients) [1, 19]: 2
- Neutropenia grade 3–4: Yes (No. patients) [1, 19]: 1
- Neutropenia grade 3–4: No (No. patients) ([1]; KDR 1192G > A GG, total 27 patients): 15
- Neutropenia grade 3–4: Yes (No. patients) ([1]; KDR 1719A > T AA, total 1 patient): 1
- Neutropenia grade 3–4: No (No. patients) ([1]; KDR 1719A > T AT, total 15 patients): 8
- Neutropenia grade 3–4: Yes (No. patients) ([1]; KDR 1719A > T TT, total 14 patients): 5
- Neutropenia grade 3–4: No (No. patients) ([1]; KDR −92G > A AA, total 3 patients): 3
- Neutropenia grade 3–4: No (No. patients) [1, 20]: 4
- Neutropenia grade 3–4: Yes (No. patients) [1, 20]: 3
- Neutropenia grade 3–4: No (No. patients) [1, 21]: 10
- Neutropenia grade 3–4: Yes (No. patients) [1, 21]: 10
- Neutropenia grade 3–4: Yes (No. patients) ([1]; KDR −604T > C CC, total 9 patients): 2
- Neutropenia grade 3–4: Yes (No. patients) ([1]; KDR −604T > C TC, total 15 patients): 8
- Neutropenia grade 3–4: No (No. patients) [1, 22]: 3
- Neutropenia grade 3–4: Yes (No. patients) [1, 22]: 3
- Neutropenia grade 3–4: No (No. patients) [1, 23]: 1
- Neutropenia grade 3–4: Yes (No. patients) [1, 23]: 2
- Neutropenia grade 3–4: No (No. patients) [1, 24]: 6
- Neutropenia grade 3–4: Yes (No. patients) [1, 24]: 2
- Neutropenia grade 3–4: No (No. patients) ([1]; RET 37412G > A AA, total 1 patient): 1
- Neutropenia grade 3–4: No (No. patients) [1, 25]: 2
- Neutropenia grade 3–4: Yes (No. patients) [1, 25]: 3
- Neutropenia grade 3–4: Yes (No. patients) ([1]; RET 37412G > A GG, total 24 patients): 10
- decrease in histone H3 phosphorylation ([2]; AURKB 893G > A heterozygous genotype (GA), SD 12.2%): 84%
- decrease in histone H3 phosphorylation ([2]; AURKB 893G > A homozygous wild type genotype (GG), SD 13.3%): 91%
- Histone H3 phosphorylation, % change in number of positive cells, Median ± SD ([2]; phase I patients, n = 28, skin, baseline vs 10 min before end of first infusion): -92.3 ± 13.1 Δ%
- IC50 [3]: < 500 nM
- IC50 [4]: < 500 nM
- IC50 (aurora-C (AURKC)): 61 nM
- substrate for efflux protein ABCG2 [5]: substrate
- Clearance d1c1 Mean ([6]; ABCB1 1236C > T CC, 16 patients): 17.8 L/hour/m^2
- Clearance d1c1 Mean ([6]; ABCB1 1236C > T CT, 21 patients): 18.3 L/hour/m^2
- Clearance d1c1 Mean ([6]; ABCB1 1236C > T TT, 10 patients): 18.6 L/hour/m^2
- Clearance d1c1 Mean ([6]; ABCB1 2677G > A/T GG, 17 patients): 18.2 L/hour/m^2
- Clearance d1c1 Mean ([6]; ABCB1 2677G > A/T GT, 20 patients): 18.5 L/hour/m^2
- Clearance d1c1 Mean ([6]; ABCB1 2677G > A/T TT, 10 patients): 17.7 L/hour/m^2
- Clearance d1c1 Mean ([6]; ABCB1 3435C > T CC, 13 patients): 19.5 L/hour/m^2
- Clearance d1c1 Mean ([6]; ABCB1 3435C > T CT, 21 patients): 17.7 L/hour/m^2
- Clearance d1c1 Mean ([6]; ABCB1 3435C > T TT, 13 patients): 17.8 L/hour/m^2
- Clearance d1c1 Mean ([6]; ABCG2 346G > A GA, 2 patients): 18.6 L/hour/m^2
- Clearance d1c1 Mean ([6]; ABCG2 346G > A GG, 45 patients): 18.2 L/hour/m^2
- Clearance d1c1 Mean ([6]; ABCG2 421C > A CA, 11 patients): 18.8 L/hour/m^2
- Clearance d1c1 Mean ([6]; ABCG2 421C > A CC, 36 patients): 18.1 L/hour/m^2
- Clearance d1c1 Mean ([6]; ABCG2 15994G > A AA, 3 patients): 16.5 L/hour/m^2
- Clearance d1c1 Mean ([6]; ABCG2 15994G > A GA, 21 patients): 18.2 L/hour/m^2
- Clearance d1c1 Mean ([6]; ABCG2 15994G > A GG, 23 patients): 18.5 L/hour/m^2
- Clearance d1c1 Mean ([6]; FMO3 15167G > A AA, 12 patients): 16.9 L/hour/m^2
- Clearance d1c1 Mean ([6]; FMO3 15167G > A GA, 20 patients): 18.1 L/hour/m^2
- Clearance d1c1 Mean ([6]; FMO3 15167G > A GG, 15 patients): 19.5 L/hour/m^2
- Clearance d1c1 Mean ([6]; FMO3 18281G > A AA, 1 patient): 34.0 L/hour/m^2
- Clearance d1c1 Mean ([6]; FMO3 18281G > A GA, 11 patients): 17.2 L/hour/m^2
- Clearance d1c1 Mean ([6]; FMO3 18281G > A GG, 35 patients): 18.1 L/hour/m^2
- Clearance d1c1 Mean ([6]; FMO3 21443A > G AA, 27 patients): 19.2 L/hour/m^2
- Clearance d1c1 Mean ([6]; FMO3 21443A > G AG, 18 patients): 16.9 L/hour/m^2
- Clearance d1c1 Mean ([6]; FMO3 21443A > G GG, 2 patients): 16.4 L/hour/m^2
- Clearance day 1 cycle 1, Median ± SD ([6]; phase I patients, n = 47): 17.8 ± 5.8 L/hour/m^2
- clearance ([7]; 3-hour infusion schedule): 16.2 L/hour/m^2
- clearance ([7]; 6-hour infusion schedule): 18.0 L/hour/m^2
- dose linearity of pharmacokinetics ([7]; over the dose-range studied, phase I): linear pharmacokinetics
- elimination half-life ([7]; phase I study, intravenous): about 30 h
- plasma clearance (range) ([7]; phase I study, intravenous): 10 to 59 L/h
- IC50 (ret proto-oncogene (RET)): < 500 nM
- substrate for efflux protein ABCB1 [8]: substrate
